{"source": "ChEMBL document CHEMBL1124614", "about": "“A carboxy-terminus truncated analogue of angiotensin II, [Sar1]angiotensin II-(1-7)-amide, provides an entry to a new class of angiotensin II antagonists” (J Med Chem, 1989)", "key": {"Rattus norvegicus [1]": {"system": "Rattus norvegicus", "test": "Variation in mean arterial pressure produced by angiotensin II, 10 min after administration (dose: 60 ug/kg/min) in rats; 61/5", "format": "functional, Artery", "in_short": "(§1)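 Rats were anesthetized and ganglion-blocked. Antagonist was given by iv infusion in µg/kg per min. The pressor response to angiotensin II (30 ng/kg iv) was measured before infusion, during infusion, and 5, 10, 20, 40 and 60 min after it. Responses are given as % of the pre-infusion control, as mean ± SEM, with n = 4–6 rats.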"}, "Oryctolagus cuniculus": {"species_on_record": "Oryctolagus cuniculus", "test": "Tested for antagonist activity in rabbit aortic rings, pA2 values were determined from Schild plots.", "format": "functional", "details": "Aorta, read-out: pA2 (converted)", "in_short": "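Isolated rabbit aortic rings were used and contraction was recorded. Agonist activity was tested up to 10⁻⁵ M. For antagonism, angiotensin II concentration-response curves were run with and without three antagonist concentrations. pD2 was taken from the curves and pA2 from Schild plots fitted by least squares.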"}, "Rattus norvegicus [2]": {"system": "Rattus norvegicus", "test": "Variation in mean arterial pressure produced by angiotensin II, 40 min after administration (dose: 60 ug/kg/min) in rats; 91/4", "format": "functional, Artery", "in_short": "as §1"}, "Rattus norvegicus [3]": {"species_on_record": "Rattus norvegicus", "test": "Concentration at which compound antagonizes increase in arterial pressure produced by angiotensin II", "details": "Artery"}, "Rattus norvegicus [4]": {"system": "Rattus norvegicus", "test": "Variation in mean arterial pressure produced by angiotensin II, 60 min after administration (dose: 60 ug/kg/min) in rats; 91/5", "format": "functional, Artery", "in_short": "as §1"}, "Rattus norvegicus [5]": {"system": "Rattus norvegicus", "test": "Variation in mean arterial pressure, produced by angiotensin II upon administration at 60 ug/kg/min in rats; 6/3", "format": "functional, Artery", "in_short": "as §1"}, "Rattus norvegicus [6]": {"system": "Rattus norvegicus", "test": "Variation in mean arterial pressure produced by angiotensin II, 5 min after administration (dose: 60 ug/kg/min) in rats; 50/5", "format": "functional, Artery", "in_short": "as §1"}, "Rattus norvegicus [7]": {"system": "Rattus norvegicus", "test": "Variation in mean arterial pressure produced by angiotensin II, 20 min after administration (dose: 60 ug/kg/min) in rats; 78/5", "format": "functional, Artery", "in_short": "as §1"}, "[8]": {"test": "Rate constant was determined for the compound", "format": "ADME"}, "Canis familiaris": {"species_on_record": "Canis familiaris", "test": "Antagonistic effect on aldosterone secretion by zona glomerulosa cells from canine adrenal glands", "format": "functional", "details": "Canis lupus familiaris; Adrenal gland"}, "Rattus norvegicus [9]": {"system": "Rattus norvegicus", "test": "Variation in mean arterial pressure produced by angiotensin II, 5 min after administration (dose 30 ug/kg/min) in rats; 35/1", "format": "functional, Artery", "in_short": "as §1"}, "Rattus norvegicus [10]": {"system": "Rattus norvegicus", "test": "Variation in mean arterial pressure produced by angiotensin II, 40 min after administration (dose 30 ug/kg/min) in rats; 96/4", "format": "functional, Artery", "in_short": "as §1"}, "Rattus norvegicus [11]": {"system": "Rattus norvegicus", "test": "Variation in mean arterial pressure produced by angiotensin II, 20 min after administration (dose 30 ug/kg/min) in rats; 87/4", "format": "functional, Artery", "in_short": "as §1"}, "Rattus norvegicus [12]": {"system": "Rattus norvegicus", "test": "Variation in mean arterial pressure produced by angiotensin II, 10 min after administration (dose 30 ug/kg/min) in rats; 63/3", "format": "functional, Artery", "in_short": "as §1"}, "Rattus norvegicus [13]": {"system": "Rattus norvegicus", "test": "Variation in mean arterial pressure, produced by angiotensin II upon administration at 30 ug/kg/min in rats", "format": "functional, Artery", "in_short": "as §1"}, "Rattus norvegicus [14]": {"system": "Rattus norvegicus", "test": "Variation in mean arterial pressure produced by angiotensin II, 60 min after administration (dose 30 ug/kg/min) in rats; 97/3", "format": "functional, Artery", "in_short": "as §1"}, "Rattus norvegicus [15]": {"system": "Rattus norvegicus", "test": "Variation in mean arterial pressure, produced by angiotensin II upon administration at 10 ug/kg/min in rats", "format": "functional, Artery", "in_short": "as §1"}, "Rattus norvegicus [16]": {"system": "Rattus norvegicus", "test": "Variation in mean arterial pressure produced by angiotensin II, 60 min after administration (dose 10 ug/kg/min) in rats; 94/6", "format": "functional, Artery", "in_short": "as §1"}, "Rattus norvegicus [17]": {"system": "Rattus norvegicus", "test": "Variation in mean arterial pressure produced by angiotensin II, 10 min after administration (dose 10 ug/kg/min) in rats; 50/5", "format": "functional, Artery", "in_short": "as §1"}, "Rattus norvegicus [18]": {"system": "Rattus norvegicus", "test": "Variation in mean arterial pressure produced by angiotensin II, 20 min after administration (dose 10 ug/kg/min) in rats; 78/5", "format": "functional, Artery", "in_short": "as §1"}, "Rattus norvegicus [19]": {"system": "Rattus norvegicus", "test": "Variation in mean arterial pressure produced by angiotensin II, 5 min after administration (dose 10 ug/kg/min) in rats; 29/5", "format": "functional, Artery", "in_short": "as §1"}, "Rattus norvegicus [20]": {"system": "Rattus norvegicus", "test": "Variation in mean arterial pressure produced by angiotensin II, 40 min after administration (dose 10 ug/kg/min) in rats; 96/4", "format": "functional, Artery", "in_short": "as §1"}}, "note": "Peptide text beside a SMILES is read from it."}
{"smiles": "CC[C@H](C)[C@H](NC(=O)[C@H](Cc1ccc(O)cc1)NC(=O)[C@@H](NC(=O)[C@H](CCCN=C(N)N)NC(=O)CNC)C(C)C)C(=O)N[C@@H](Cc1c[nH]cn1)C(=O)N1CCC[C@H]1C(N)=O", "values": [{"measurement": "Control", "setting": "Rattus norvegicus [1]", "value": 61, "unit": "%"}, {"measurement": "Kb", "setting": "Oryctolagus cuniculus", "value": 0.0234, "unit": "µM"}, {"measurement": "Control", "setting": "Rattus norvegicus [2]", "value": 91, "unit": "%"}, {"measurement": "Concentration (ug min-1 kg-1)", "setting": "Rattus norvegicus [3]", "value": 60}, {"measurement": "Control", "setting": "Rattus norvegicus [4]", "value": 91, "unit": "%"}, {"measurement": "Control", "setting": "Rattus norvegicus [5]", "value": 6, "unit": "%"}, {"measurement": "Control", "setting": "Rattus norvegicus [6]", "value": 50, "unit": "%"}, {"measurement": "Control", "setting": "Rattus norvegicus [7]", "value": 78, "unit": "%"}]}
{"smiles": "CC[C@H](C)[C@H](NC(=O)[C@H](Cc1ccc(O)cc1)NC(=O)[C@@H](NC(=O)[C@H](CCCNC(=N)N)NC(=O)[C@@H](N)CC(=O)O)C(C)C)C(=O)N[C@@H](Cc1cnc[nH]1)C(=O)N1CCC[C@H]1C(=O)N[C@@H](Cc1ccccc1)C(=O)O", "note": "[ANGIOTENSIN II]", "values": [{"measurement": "pD2", "setting": "[8]", "value": 8.98}]}
{"smiles": "CC(C)[C@H](NC(=O)[C@H](CCCN=C(N)N)NC(=O)[C@@H](N)CC(=O)O)C(=O)N[C@@H](Cc1ccc(O)cc1)C(=O)N[C@H](C(=O)N[C@@H](Cc1c[nH]cn1)C(=O)N1CCC[C@H]1C(=O)O)C(C)C", "note": "(H-DRVYVHP-OH)", "values": [{"measurement": "Concentration", "setting": "Canis familiaris", "value": 1, "unit": "mM"}]}
{"smiles": "CC[C@H](C)[C@H](NC(=O)[C@H](Cc1ccc(OC)cc1)NC(=O)[C@@H](NC(=O)[C@H](CCCN=C(N)N)NC(=O)CNC)C(C)C)C(=O)N[C@@H](Cc1c[nH]cn1)C(=O)N1CCC[C@H]1C(=O)N[C@@H](Cc1ccccc1)C(=O)O", "values": [{"measurement": "Control", "setting": "Rattus norvegicus [9]", "value": 35, "unit": "%"}, {"measurement": "Control", "setting": "Rattus norvegicus [10]", "value": 96, "unit": "%"}, {"measurement": "Control", "setting": "Rattus norvegicus [11]", "value": 87, "unit": "%"}, {"measurement": "Control", "setting": "Rattus norvegicus [12]", "value": 63, "unit": "%"}, {"measurement": "Control", "setting": "Rattus norvegicus [13]", "value": 0, "unit": "%"}, {"measurement": "Control", "setting": "Rattus norvegicus [14]", "value": 97, "unit": "%"}]}
{"smiles": "CNCC(=O)N[C@@H](CCCNC(=N)N)C(=O)N[C@H](C(=O)N[C@@H](Cc1ccc(O)cc1)C(=O)N[C@H](C(=O)N[C@@H](Cc1cnc[nH]1)C(=O)N1CCC[C@H]1C(=O)N[C@@H](C)C(=O)O)C(C)C)C(C)C", "note": "[SARALASIN]", "values": [{"measurement": "Control", "setting": "Rattus norvegicus [15]", "value": 0, "unit": "%"}, {"measurement": "Control", "setting": "Rattus norvegicus [16]", "value": 94, "unit": "%"}, {"measurement": "Control", "setting": "Rattus norvegicus [17]", "value": 50, "unit": "%"}, {"measurement": "Control", "setting": "Rattus norvegicus [18]", "value": 78, "unit": "%"}, {"measurement": "Control", "setting": "Rattus norvegicus [19]", "value": 29, "unit": "%"}, {"measurement": "Control", "setting": "Rattus norvegicus [20]", "value": 96, "unit": "%"}]}
